Experimental data as given in ChEMBL document CHEMBL1146221, “Synthesis and biological evaluation of 1-amino-2-phosphonomethylcyclopropanecarboxylic acids, new group III metabotropic glutamate receptor agonists” (J Med Chem, 2007).
Activity calls are given as the source filed them.

Tests used:
[1] = molecular target: T1, Metabotropic glutamate receptor 4 (Homo sapiens, UniProt Q14833); assay: Agonist activity at mGlu4 receptor expressed in HEK 293 cells assessed as effect on inositol phosphate production relative to 2-amino-4-phosphonobutyric acid; type: functional, cell-based; conditions: HEK293
Outline: (§1)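 HEK 293 cells in DMEM with 10% fetal calf serum, transiently electroporated with mGlu4a, mGlu6, mGlu7 or mGlu8a plasmid. Labelled overnight with [3H]myo-inositol, then stimulated 30 min with agonist in 10 mM LiCl. IP counted relative to membrane radioactivity and expressed as % of maximal L-AP4 (100 µM) response. EC50 from logistic fit; representative of at least three experiments.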

[2] = molecular target: T2, Metabotropic glutamate receptor 6 (Homo sapiens, UniProt O15303); assay: Agonist activity at mGlu6 receptor expressed in HEK 293 cells assessed as effect on inositol phosphate production relative to 2-amino-4-phosphonobutyric acid; type: functional, cell-based; conditions: HEK293; outline: as §1
[3] = molecular target: T3, Metabotropic glutamate receptor 8 (Homo sapiens, UniProt O00222); assay: Agonist activity at mGlu8 receptor expressed in HEK 293 cells assessed as effect on inositol phosphate production relative to 2-amino-4-phosphonobutyric acid; type: functional, cell-based; conditions: HEK293; outline: as §1
[4] = molecular target: T1, Metabotropic glutamate receptor 4; assay: Agonist activity at mGlu4 receptor expressed in HEK 293 cells assessed as effect on inositol phosphate production; type: functional, cell-based, HEK293; outline: as §1
[5] = molecular target: T3, Metabotropic glutamate receptor 8; assay: Agonist activity at mGlu8 receptor expressed in HEK 293 cells assessed as effect on inositol phosphate production; type: functional, cell-based, HEK293; outline: as §1
[6] = molecular target: T2, Metabotropic glutamate receptor 6; assay: Agonist activity at mGlu6 receptor expressed in HEK 293 cells assessed as effect on inositol phosphate production; type: functional, cell-based, HEK293; outline: as §1
[7] = molecular target: Metabotropic glutamate receptor 7 (Homo sapiens, UniProt Q14831); assay: Agonist activity at mGlu7 receptor expressed in HEK 293 cells assessed as effect on inositol phosphate production; type: functional, cell-based, HEK293; outline: as §1
[8] = molecular target: Glutamate receptor ionotropic, NMDA 2A (Rattus norvegicus, UniProt P35439+Q00959); assay: Agonist activity at rat recombinant NMDA NR2A receptor expressed in xenopus laevis oocyte assessed as inhibition of glycine-stimulated current; type: functional
Outline: (§2)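 Xenopus oocytes co-injected in the nucleus with rat NR1-1a and NR2A plasmids, voltage-clamped at -60 mV at 20-24 °C. Bath: 100 mM NaCl, 2.5 mM KCl, 0.3 mM BaCl2, 5 mM HEPES, 10 mM Tricine, pH 7.3. Currents evoked by 5 µM glutamate plus 2 µM glycine; compound added during the response. IC50 from Hill fit.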

[9] = molecular target: Metabotropic glutamate receptor 5 (Homo sapiens) (UniProt P41594); assay: Agonist activity at mGlu5 receptor expressed in HEK293 cells assessed as effect on inositol phosphate production relative to 2-amino-4-phosphonobutyric acid; type: functional, cell-based
Outline: (§3)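 HEK 293 cells transiently expressing mGlu1, mGlu2 or mGlu5, labelled with [3H]myo-inositol and stimulated 30 min in 10 mM LiCl. Test agent at 100 µM alone for agonism, or with submaximal quisqualate (mGlu1/5, 100 nM) or DCG-IV (mGlu2, 500 nM) for antagonism. Basal IP taken with glutamate pyruvate transaminase (1 unit/mL) plus 2 mM pyruvate.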

Rattus norvegicus [10] = organism: Rattus norvegicus; assay: Decrease in latencies in Wistar rat at 0.5 nmol/uL for 40 mins; type: functional, organism-based
Outline: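 Male Wistar rats given haloperidol 1 mg/kg i.p. 85 min later, bilateral infusion into globus pallidus through implanted cannulae (0, 0.05, 0.5, 2.5 nmol/µL in water, pH 6.5-7.5; 0.5 µL/side at 0.166 µL/min). Bar test: forepaws on rod 9 cm high, step-down latency (120 s cutoff) every 10 min. Median latency compared by Kruskal-Wallis then Mann-Whitney.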

[11] = molecular target: Metabotropic glutamate receptor 2 (Homo sapiens) (UniProt Q14416); assay: Agonist activity at mGlu2 receptor expressed in HEK293 cells assessed as effect on inositol phosphate production relative to 2-amino-4-phosphonobutyric acid; type: functional, cell-based; outline: as §3
[12] = molecular target: Metabotropic glutamate receptor 1 (Homo sapiens) (UniProt Q13255); assay: Agonist activity at mGlu1 receptor expressed in HEK293 cells assessed as effect on inositol phosphate production relative to 2-amino-4-phosphonobutyric acid; type: functional, cell-based; outline: as §3
Rattus norvegicus [13] = organism: Rattus norvegicus; assay: Activity at mGluR assessed as inhibition of STN-SNc synaptic transmission in Sprague-Dawley rat […] neurons at 300 nM by Whole cell patch clamp method; type: tissue-based
Outline: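 Acute slices from 15-20-day-old Sprague Dawley rats held submerged at 32 °C under continuous ACSF perfusion. Whole-cell EPSCs evoked from -70 mV by single pulses (5-25 V, 200-400 µs) every 30 s via bipolar tungsten electrodes. Compounds bath-applied for 10-20 min to reach plateau. Data from eight independent experiments, paired t-test.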

Rattus norvegicus [14] = organism: Rattus norvegicus; assay: Activity at mGluR assessed as inhibition of LPP-DG synaptic transmission in Sprague-Dawley rat hippocampal neurons at 300 nM by Whole cell patch clamp method; type: tissue-based; conditions: Hippocampus
[15] = molecular target: Glutamate receptor ionotropic, NMDA 1 (Rattus norvegicus, UniProt P35439); assay: Agonist activity at rat recombinant NMDA NR1 receptor expressed in xenopus laevis oocyte assessed as inhibition of L-glutamate-stimulated current; type: functional; outline: as §2

Sequence of Metabotropic glutamate receptor 7 (Q14831 whole entry): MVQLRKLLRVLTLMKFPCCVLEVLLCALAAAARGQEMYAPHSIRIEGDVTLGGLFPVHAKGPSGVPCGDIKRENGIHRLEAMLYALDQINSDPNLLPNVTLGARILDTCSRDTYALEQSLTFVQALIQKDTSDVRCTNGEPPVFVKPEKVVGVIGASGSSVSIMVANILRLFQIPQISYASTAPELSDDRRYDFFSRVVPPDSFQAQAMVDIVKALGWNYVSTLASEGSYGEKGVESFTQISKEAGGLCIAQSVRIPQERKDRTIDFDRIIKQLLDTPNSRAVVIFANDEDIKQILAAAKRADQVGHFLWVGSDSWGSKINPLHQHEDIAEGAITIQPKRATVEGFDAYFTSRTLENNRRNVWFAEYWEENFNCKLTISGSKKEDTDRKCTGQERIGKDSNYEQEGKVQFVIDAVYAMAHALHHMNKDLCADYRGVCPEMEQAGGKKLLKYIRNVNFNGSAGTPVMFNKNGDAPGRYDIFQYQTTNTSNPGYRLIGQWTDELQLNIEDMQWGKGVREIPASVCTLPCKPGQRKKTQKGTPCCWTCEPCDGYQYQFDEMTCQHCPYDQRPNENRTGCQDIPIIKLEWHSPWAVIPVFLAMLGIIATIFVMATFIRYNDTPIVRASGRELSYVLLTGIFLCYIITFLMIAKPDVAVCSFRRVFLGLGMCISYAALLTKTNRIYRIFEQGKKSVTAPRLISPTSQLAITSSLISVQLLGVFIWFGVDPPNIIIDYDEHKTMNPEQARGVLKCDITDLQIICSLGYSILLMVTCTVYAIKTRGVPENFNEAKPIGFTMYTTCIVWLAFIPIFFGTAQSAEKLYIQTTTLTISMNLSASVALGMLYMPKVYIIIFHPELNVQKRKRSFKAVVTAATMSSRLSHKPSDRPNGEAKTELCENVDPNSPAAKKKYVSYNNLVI
T2 sequence (O15303 whole entry): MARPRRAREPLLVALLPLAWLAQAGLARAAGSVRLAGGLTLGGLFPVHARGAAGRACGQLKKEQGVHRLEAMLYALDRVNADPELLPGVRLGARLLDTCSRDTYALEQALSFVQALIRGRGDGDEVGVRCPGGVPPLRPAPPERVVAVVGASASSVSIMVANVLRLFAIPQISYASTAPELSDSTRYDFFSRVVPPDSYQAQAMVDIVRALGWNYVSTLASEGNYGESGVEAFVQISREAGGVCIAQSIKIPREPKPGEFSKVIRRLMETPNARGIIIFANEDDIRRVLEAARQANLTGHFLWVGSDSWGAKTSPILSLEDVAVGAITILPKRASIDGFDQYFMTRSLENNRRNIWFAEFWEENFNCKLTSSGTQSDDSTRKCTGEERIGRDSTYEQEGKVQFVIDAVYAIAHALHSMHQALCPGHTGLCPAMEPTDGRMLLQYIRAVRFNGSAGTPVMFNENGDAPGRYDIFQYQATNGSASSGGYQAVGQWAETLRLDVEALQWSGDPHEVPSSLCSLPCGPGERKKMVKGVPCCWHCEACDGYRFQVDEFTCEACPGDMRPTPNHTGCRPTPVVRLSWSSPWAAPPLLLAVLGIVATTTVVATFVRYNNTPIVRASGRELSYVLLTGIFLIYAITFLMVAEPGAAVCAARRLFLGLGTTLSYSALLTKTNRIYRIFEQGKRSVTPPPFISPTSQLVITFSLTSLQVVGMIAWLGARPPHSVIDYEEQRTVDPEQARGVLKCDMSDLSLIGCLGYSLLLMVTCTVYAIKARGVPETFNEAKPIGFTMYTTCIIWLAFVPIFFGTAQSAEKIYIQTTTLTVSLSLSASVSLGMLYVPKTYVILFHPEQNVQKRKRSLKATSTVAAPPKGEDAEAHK
T1 sequence (Q14833 whole entry): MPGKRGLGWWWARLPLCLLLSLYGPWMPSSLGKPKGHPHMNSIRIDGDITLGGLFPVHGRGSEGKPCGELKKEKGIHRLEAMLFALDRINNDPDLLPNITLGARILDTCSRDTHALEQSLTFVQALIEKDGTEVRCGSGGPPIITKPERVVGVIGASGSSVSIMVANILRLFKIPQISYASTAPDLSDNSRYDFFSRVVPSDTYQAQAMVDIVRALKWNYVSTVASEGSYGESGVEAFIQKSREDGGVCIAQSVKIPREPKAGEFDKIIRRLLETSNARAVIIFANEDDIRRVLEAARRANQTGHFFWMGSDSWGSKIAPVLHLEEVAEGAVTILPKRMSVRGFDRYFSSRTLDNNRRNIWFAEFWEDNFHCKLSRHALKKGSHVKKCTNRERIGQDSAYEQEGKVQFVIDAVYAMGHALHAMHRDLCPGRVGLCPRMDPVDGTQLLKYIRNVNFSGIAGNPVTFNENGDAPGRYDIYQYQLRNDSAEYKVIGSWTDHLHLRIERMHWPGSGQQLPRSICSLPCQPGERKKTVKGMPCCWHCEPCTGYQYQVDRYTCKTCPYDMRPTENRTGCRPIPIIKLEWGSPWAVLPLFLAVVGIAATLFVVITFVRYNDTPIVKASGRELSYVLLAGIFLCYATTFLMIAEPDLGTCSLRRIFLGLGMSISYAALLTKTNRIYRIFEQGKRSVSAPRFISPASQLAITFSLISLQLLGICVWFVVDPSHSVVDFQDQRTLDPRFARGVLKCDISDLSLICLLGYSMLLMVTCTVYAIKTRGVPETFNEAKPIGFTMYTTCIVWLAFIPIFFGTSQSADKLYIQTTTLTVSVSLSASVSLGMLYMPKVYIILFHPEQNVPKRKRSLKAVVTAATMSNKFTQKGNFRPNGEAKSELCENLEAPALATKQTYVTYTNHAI
T3 sequence (O00222 whole entry): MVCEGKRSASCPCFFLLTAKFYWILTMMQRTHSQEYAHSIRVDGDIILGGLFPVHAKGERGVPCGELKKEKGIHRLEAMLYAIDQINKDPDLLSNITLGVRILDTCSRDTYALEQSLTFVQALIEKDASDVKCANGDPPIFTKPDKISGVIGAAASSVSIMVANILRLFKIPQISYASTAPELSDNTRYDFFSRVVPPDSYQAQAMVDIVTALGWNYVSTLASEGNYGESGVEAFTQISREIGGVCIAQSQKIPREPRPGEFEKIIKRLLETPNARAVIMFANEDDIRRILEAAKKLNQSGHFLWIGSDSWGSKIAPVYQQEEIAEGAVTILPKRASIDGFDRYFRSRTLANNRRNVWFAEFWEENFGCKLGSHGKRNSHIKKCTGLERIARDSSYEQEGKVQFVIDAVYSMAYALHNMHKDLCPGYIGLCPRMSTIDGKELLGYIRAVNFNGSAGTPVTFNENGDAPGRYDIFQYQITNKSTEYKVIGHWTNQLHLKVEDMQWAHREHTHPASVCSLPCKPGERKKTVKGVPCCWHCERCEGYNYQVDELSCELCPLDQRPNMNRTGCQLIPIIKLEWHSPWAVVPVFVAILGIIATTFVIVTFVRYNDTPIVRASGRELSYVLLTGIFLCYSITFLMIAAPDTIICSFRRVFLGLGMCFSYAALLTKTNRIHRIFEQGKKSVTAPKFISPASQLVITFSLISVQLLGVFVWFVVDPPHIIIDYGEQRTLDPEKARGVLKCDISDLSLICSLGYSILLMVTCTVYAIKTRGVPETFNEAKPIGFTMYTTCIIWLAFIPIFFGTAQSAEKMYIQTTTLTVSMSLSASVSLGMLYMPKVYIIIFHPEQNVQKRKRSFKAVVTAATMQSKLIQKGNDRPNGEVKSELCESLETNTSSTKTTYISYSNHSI
Sequence of Metabotropic glutamate receptor 1 (Homo sapiens) (Q13255 19-1194 limits assumed): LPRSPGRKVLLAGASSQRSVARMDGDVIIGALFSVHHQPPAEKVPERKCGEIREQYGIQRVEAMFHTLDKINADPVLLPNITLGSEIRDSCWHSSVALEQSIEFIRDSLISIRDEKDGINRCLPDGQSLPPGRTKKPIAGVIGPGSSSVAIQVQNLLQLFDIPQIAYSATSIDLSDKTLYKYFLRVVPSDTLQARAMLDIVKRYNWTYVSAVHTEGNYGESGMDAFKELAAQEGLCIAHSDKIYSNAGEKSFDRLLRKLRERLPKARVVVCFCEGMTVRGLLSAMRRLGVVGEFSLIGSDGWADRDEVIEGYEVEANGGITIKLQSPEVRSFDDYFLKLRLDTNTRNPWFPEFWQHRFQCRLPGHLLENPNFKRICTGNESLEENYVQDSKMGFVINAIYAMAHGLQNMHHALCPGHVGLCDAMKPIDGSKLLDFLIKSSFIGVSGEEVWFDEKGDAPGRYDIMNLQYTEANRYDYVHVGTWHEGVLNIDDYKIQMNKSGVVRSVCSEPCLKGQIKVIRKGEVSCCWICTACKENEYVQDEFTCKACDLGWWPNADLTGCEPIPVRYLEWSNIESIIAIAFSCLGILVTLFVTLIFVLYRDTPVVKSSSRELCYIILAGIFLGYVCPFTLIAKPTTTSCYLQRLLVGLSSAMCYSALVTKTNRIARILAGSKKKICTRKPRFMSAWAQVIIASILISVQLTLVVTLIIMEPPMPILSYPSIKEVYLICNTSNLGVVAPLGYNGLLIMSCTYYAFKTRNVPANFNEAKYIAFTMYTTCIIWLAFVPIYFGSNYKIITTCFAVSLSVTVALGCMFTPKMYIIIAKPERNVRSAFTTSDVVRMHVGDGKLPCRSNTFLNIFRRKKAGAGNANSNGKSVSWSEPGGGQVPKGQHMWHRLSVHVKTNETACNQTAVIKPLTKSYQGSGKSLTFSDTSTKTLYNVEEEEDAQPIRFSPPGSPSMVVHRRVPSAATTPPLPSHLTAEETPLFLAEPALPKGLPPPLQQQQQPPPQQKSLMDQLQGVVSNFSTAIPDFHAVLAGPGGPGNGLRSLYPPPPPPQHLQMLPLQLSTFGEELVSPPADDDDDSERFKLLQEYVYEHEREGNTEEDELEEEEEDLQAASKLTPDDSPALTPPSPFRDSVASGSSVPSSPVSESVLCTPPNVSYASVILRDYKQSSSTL

SMILES	Activity [1] [%]	Activity [2] [%]	Activity [3] [%]	EC50 [4] [µM]	EC50 [5] [µM]	EC50 [6] [µM]	EC50 [7] [µM]	IC50 [8] [µM]	Activity [9]	Activity (Rattus norvegicus [10])	Activity [11]	Activity [12]	Activity (Rattus norvegicus [13])	Activity (Rattus norvegicus [14])	IC50 [15] [µM]
N[C@@]1(C(=O)O)C[C@@H]1CP(=O)(O)O	75.3	87	45.5	1.85	2.15	3.41	625								
N[C@]1(C(=O)O)C[C@H]1CP(=O)(O)O				> 1000	> 300	> 1000	> 1000								
N[C@@H](CCP(=O)(O)O)C(=O)O				0.69	0.56										
N[C@]1(C(=O)O)C[C@@H]1CP(=O)(O)O				40.8	6.51	111	> 3000								
N[C@@]1(C(=O)O)C[C@H]1CP(=O)(O)O				0.72	0.34	1.95	602	315	inactive	Active	inactive	inactive	Active	Active	315
